Data set [1] relates to Plasmodium falciparum. As to the kind of experiment: Antiplasmodial activity against blood stage forms of chloroquine-sensitive Plasmodium falciparum D10 incubated for 3 days by HRP2 detection based ELISA method. Type of data set: functional, organism-based. The conditions noted are these: D10, 72 h. The gist of the method: (§1)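 Asexual blood-stage P. falciparum kept in continuous culture. Proliferation read by HRP2 ELISA. Each test used 12 serial dilutions. Values are means of at least two independent experiments, each run in duplicate.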

The subject of data set [2] is Plasmodium falciparum. Nature of the data set: Antiplasmodial activity against blood stage forms of multidrug-resistant Plasmodium falciparum Dd2 incubated for 3 days by HRP2 detection based ELISA method. The conditions noted are these: Dd2, 72 h. The class given is functional, organism-based. The gist of the method:
as §1
Background: ELISA stands for enzyme-linked immunosorbent assay.

Data set [3] is described as follows: Inhibition of recombinant Plasmodium falciparum IspC using [3,4,5-13C3]1-Deoxy-D-xylulose 5-phosphate substrate by photometric assay. The essentials:
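Pf IspC inhibition values are mean ± SD from nine or more data points, obtained by nonlinear regression analysis.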

Data set [4] relates to Plasmodium berghei. As to the kind of experiment: Antimalarial activity against Plasmodium berghei infected in NMRI mouse assessed as mean survival time at 50 mg/kg, ip qd for 4 days starting 4 hrs post infection measured on 96 hrs post infection (reference value: 4 days). The class given is functional. The note with it: route intraperitoneal. The gist of the method:
(§2)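 Standard 4-day Peters test in P. berghei-infected mice. Compounds dissolved or suspended in 70:30 Tween 80/ethanol, then diluted 10× with water. Given at 50 mg/kg once daily, orally or intraperitoneally, at 4, 24, 48 and 72 h postinfection (n = 3 mice per group). Blood collected at 96 h. Mean survival time reported; […].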

Data set [5] has as its system Plasmodium berghei. As to the kind of experiment: Antimalarial activity against Plasmodium berghei infected in NMRI mouse assessed as reduction in parasitemia at 50 mg/kg, po qd for 4 days starting 4 hrs post infection measured on 96 hrs post infection relative to control. Type of data set: functional. More on the design: scale not given: the % may be the effect or the level left. The gist of the method:
(§3)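 Peters 4-day suppressive test in P. berghei-infected mice, 50 mg/kg once daily orally or intraperitoneally at 4, 24, 48 and 72 h after infection. Compound dissolved or suspended in 70:30 Tween 80/ethanol, then diluted 10× with water. Groups of 3 mice. Blood taken on day 4 (96 h). Activity is the difference in mean % parasitaemia between control and treated groups, as a percent of control.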

Data set [6] can be described thus: Selectivity index, ratio of IC50 for human HeLa cells to IC50 for blood stage forms of multidrug-resistant Plasmodium falciparum Dd2. Type of data set: toxicity, cell-based. The conditions noted are these: HeLa cells versus blood stage Plasmodium falciparum Dd2, read-out: Ratio IC50. The gist of the method:
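Index computed as HeLa cell IC50 divided by P. falciparum Dd2 IC50. HeLa values are means of two duplicate determinations.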

Data set [7] deals with Plasmodium berghei. Nature of the data set: Antimalarial activity against Plasmodium berghei infected in NMRI mouse assessed as mean survival time at 50 mg/kg, po qd for 4 days starting 4 hrs post infection measured on 96 hrs post infection (reference value: 4 days). Type of data set: functional. The gist of the method:
as §2

The test system of the next data set is HeLa. Nature of the data set: Cytotoxicity against human HeLa cells. The class given is cell-based. The gist of the method: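 HeLa cytotoxicity values are the mean of two duplicate determinations.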
Data set [8] deals with Plasmodium berghei. As to the kind of experiment: Antimalarial activity against Plasmodium berghei infected in NMRI mouse assessed as reduction in parasitemia at 50 mg/kg, ip qd for 4 days starting 4 hrs post infection measured on 96 hrs post infection relative to control. More on the design: scale not given: the % may be the effect or the level left. The conditions noted are these: route intraperitoneal. The class given is functional. The gist of the method: as §3

The subject of data set [9] is Plasmodium falciparum. Nature of the data set: Antimalarial activity against Plasmodium falciparum infected in SCID mouse engrafted with human erythrocytes assessed as reduction in parasitemia at 50 mg/kg, ip qd for 4 days relative to control. The class given is functional. More on the design: scale not given: the % may be the effect or the level left. The note with it: route intraperitoneal. The essentials: (§4)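 P. falciparum SCID mouse model with treated groups of 2 mice and a control group of 5. Dosed orally or intraperitoneally once daily on days 3, 4, 5 and 6 after infection. Blood collected on day 4 after the first treatment; parasitized erythrocytes counted as % relative to control.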

The test system of data set [10] is Plasmodium falciparum. Nature of the data set: Antiplasmodial activity against blood stage forms of chloroquine-sensitive Plasmodium falciparum 3D7 incubated for 3 days by HRP2 detection based ELISA method. Type of data set: functional, organism-based. The conditions noted are these: 3D7, 72 h. The gist of the method:
as §1

The test system of data set [11] is Plasmodium falciparum. Nature of the data set: Antimalarial activity against Plasmodium falciparum infected in SCID mouse engrafted with human erythrocytes assessed as reduction in parasitemia at 50 mg/kg, po qd for 4 days relative to control. Type of data set: functional. More on the design: scale not given: the % may be the effect or the level left. The essentials:
as §4

Data set [12] has as its system Plasmodium berghei. As to the kind of experiment: Antimalarial activity against Plasmodium berghei infected in NMRI mouse assessed as reduction in parasitemia at 30 mg/kg, po qd for 4 days starting 4 hrs post infection measured on 96 hrs post infection relative to control. The class given is functional. More on the design: scale not given: the % may be the effect or the level left.

Data set [13] has as its system Plasmodium berghei. Nature of the data set: Antimalarial activity against Plasmodium berghei infected in NMRI mouse assessed as mean survival time at 30 mg/kg, po qd for 4 days starting 4 hrs post infection measured on 96 hrs post infection (reference value: 4 days). Type of data set: functional.
Data set [14] concerns Plasmodium falciparum. As to the kind of experiment: Antimalarial activity against Plasmodium falciparum infected in SCID mouse engrafted with human erythrocytes assessed as reduction in parasitemia at 13 mg/kg, po qd for 4 days relative to control. Further details: scale not given: the % may be the effect or the level left. Type of data set: functional.
The subject of data set [15] is Plasmodium falciparum. As to the kind of experiment: Antimalarial activity against Plasmodium falciparum infected in SCID mouse engrafted with human erythrocytes assessed as reduction in parasitemia at 5 mg/kg, po qd for 4 days relative to control. The class given is functional. Further details: scale not given: the % may be the effect or the level left.

As usually defined, the IC50 is the midpoint of a concentration-inhibition curve. On to `O=C(CCC(c1ccc(F)c(F)c1)P(=O)(O)O)NO` (stereo not given), for which the IC50 was determined as 0.21 µM with Plasmodium falciparum [1], 0.65 µM in the data set on Plasmodium falciparum [2] and 0.0028 µM in data set [3].
For `CN(O)C(=O)CCC(c1ccc(F)c(F)c1)P(=O)(O)O` (stereo not given), the IC50 was 0.083 µM in the data set on Plasmodium falciparum [1], 0.0034 µM in data set [3] and greater than 1000 µM in the data set with HeLa. Besides, the Survival stood at 6.7 days in the data set with Plasmodium berghei [4] and 6 days in the data set with Plasmodium berghei [7]. The Activity in the data set with Plasmodium berghei [5] is 57%; with Plasmodium berghei [8] it was 62%; in the data set on Plasmodium falciparum [9] it was 0%. In addition, the selectivity ratio in [6] was greater than 2500.
Turning to `CN(O)C(=O)COC(c1ccc(F)c(F)c1)P(=O)(O)O` (stereo not given), the IC50 in the data set on Plasmodium falciparum [1] was 0.52 µM; in data set [3], 0.012 µM; in the data set with HeLa, greater than 1000 µM. For the same molecule, the selectivity ratio in data set [6] is greater than 7690.
Take `CC(=O)N(O)CCCP(=O)(OCOC(=O)C(C)(C)C)OCOC(=O)C(C)(C)C`: the results for the IC50 in the data set with Plasmodium falciparum [2] and in the data set on Plasmodium falciparum [10] were 0.028 µM and 0.041 µM, respectively.
As for `CC(C)(C)C(=O)OCOP(=O)(CCCN(O)C=O)OCOC(=O)C(C)(C)C`, the figures for the IC50 in the data set on Plasmodium falciparum [1], in the data set on Plasmodium falciparum [2] and in the data set on Plasmodium falciparum [10] were 1.8 µM, 0.49 µM and 0.48 µM, respectively.
For `CCCCOC(=O)OCOP(=O)(OCOC(=O)OCCCC)C(CCC(=O)NO)c1ccc(F)c(F)c1` (stereo not given), the IC50 with Plasmodium falciparum [1] was 0.1 µM; in the data set with Plasmodium falciparum [2], 0.009 µM; in data set [3], greater than 1000 µM; in the data set with Plasmodium falciparum [10], 0.039 µM.
For `CCCCOC(=O)OCOP(=O)(OCOC(=O)OCCCC)C(CCC(=O)N(C)O)c1ccc(F)c(F)c1` (stereo not given), the IC50 is 0.005 µM in the data set with Plasmodium falciparum [2], greater than 1000 µM in data set [3], 190 µM in the data set with HeLa and 0.013 µM in the data set with Plasmodium falciparum [10]. Further, the selectivity ratio in data set [6] turned out to be 38000.
With `CCCCOC(=O)OCOP(=O)(OCOC(=O)OCCCC)C(OCC(=O)N(C)O)c1ccc(F)c(F)c1` (stereo not given), the IC50 worked out at 0.031 µM in the data set with Plasmodium falciparum [1], 0.009 µM with Plasmodium falciparum [2], 190 µM with HeLa and 0.014 µM in the data set with Plasmodium falciparum [10]. In addition, the selectivity ratio in data set [6] was 21100.
Regarding `CC(C)OC(=O)OCOP(=O)(OCOC(=O)OC(C)C)C(CCC(=O)NO)c1ccc(F)c(F)c1` (stereo not given), the IC50 with Plasmodium falciparum [2] was 0.029 µM; in data set [3] it was greater than 1000 µM; in the data set on Plasmodium falciparum [10], 0.049 µM.
Turning to `CC(C)OC(=O)OCOP(=O)(OCOC(=O)OC(C)C)C(CCC(=O)N(C)O)c1ccc(F)c(F)c1` (stereo not given), the IC50 was found to be 0.007 µM in the data set on Plasmodium falciparum [2], 887 µM in data set [3] and 0.008 µM in the data set on Plasmodium falciparum [10].
Consider `CC(C)OC(=O)OCOP(=O)(OCOC(=O)OC(C)C)C(OCC(=O)N(C)O)c1ccc(F)c(F)c1` (stereo not given), for which the results for the 50% inhibitory concentration (IC50) with Plasmodium falciparum [1], in the data set on Plasmodium falciparum [2] and in the data set with Plasmodium falciparum [10] were 0.031 µM, 0.029 µM and 0.035 µM, respectively.
On to `CC(=O)ON(C)C(=O)CCC(c1ccc(F)c(F)c1)P(=O)(OCOC(=O)OC(C)C)OCOC(=O)OC(C)C` (stereo not given), for which the half-maximal inhibitory concentration (IC50) stood at 0.061 µM in the data set with Plasmodium falciparum [1], 0.008 µM with Plasmodium falciparum [2], 188 µM in the data set on HeLa and 0.013 µM in the data set with Plasmodium falciparum [10]. Further, the selectivity ratio in data set [6] was determined as 23500.
As to `CCOC(=O)ON(C)C(=O)CCC(c1ccc(F)c(F)c1)P(=O)(OCOC(=O)OC(C)C)OCOC(=O)OC(C)C` (stereo not given), the IC50 with Plasmodium falciparum [1] is 0.13 µM; with Plasmodium falciparum [2] it was 0.018 µM; in data set [3], greater than 1000 µM; with HeLa, 205 µM; in the data set on Plasmodium falciparum [10], 0.028 µM. Moreover, the selectivity ratio in [6] amounted to 11400.
As to `CCNC(=O)ON(C)C(=O)CCC(c1ccc(F)c(F)c1)P(=O)(OCOC(=O)OC(C)C)OCOC(=O)OC(C)C` (stereo not given), the IC50 with Plasmodium falciparum [1] was 0.072 µM; with Plasmodium falciparum [2], 0.012 µM; in data set [3], greater than 1000 µM; with HeLa, 168 µM; in the data set with Plasmodium falciparum [10] it was 0.014 µM. Moreover, the selectivity ratio in [6] came out at 14000. Further, in the data set with Plasmodium falciparum [11], the Activity is recorded as 0%.
Take `CC(C)OC(=O)OCOP(=O)(OCOC(=O)OC(C)C)C(CCC(=O)N(C)OC(=O)C(C)(C)C)c1ccc(F)c(F)c1` (stereo not given): the IC50 was 0.22 µM in the data set with Plasmodium falciparum [1], 0.034 µM with Plasmodium falciparum [2], greater than 1000 µM in data set [3] and 0.043 µM with Plasmodium falciparum [10].
Regarding `O[C@@H](c1cc(C(F)(F)F)nc2c(C(F)(F)F)cccc12)[C@H]1CCCCN1` (relative stereo) [(S,R)-MEFLOQUINE], the Activity in the data set with Plasmodium berghei [12] is 99.9%. Further, in the data set with Plasmodium berghei [13], the Survival came to 29 days.
On to `C[C@H]1[C@H](OC(=O)CCC(=O)O)O[C@@H]2O[C@@]3(C)CC[C@H]4[C@H](C)CC[C@@H]1[C@@]24OO3` [ARTESUNATE], for which the Activity in the data set with Plasmodium falciparum [14] was determined as 90%; with Plasmodium berghei [12], 99%; in the data set with Plasmodium falciparum [15] it was 90%. The Survival with Plasmodium berghei [13] is 10 days.
On to `CCN(CC)CCCC(C)Nc1ccnc2cc(Cl)ccc12` (stereo not given) [CHLOROQUINE], for which the Activity in the data set on Plasmodium falciparum [14] and with Plasmodium falciparum [15] was 90% in each case.
On to `O=CN(O)CCCP(=O)(O)O` [FOSMIDOMYCIN], for which the IC50 was 1.3 µM in the data set on Plasmodium falciparum [1] and 0.16 µM in [3].
For `CC(=O)N(O)CCCP(=O)(O)O` [FR-900098], the IC50 in the data set on Plasmodium falciparum [1] was found to be 0.35 µM; with Plasmodium falciparum [2], 0.16 µM; in data set [3], 0.015 µM; with Plasmodium falciparum [10] it was 0.16 µM.

The values are drawn from ChEMBL document CHEMBL3407342, “Prodrugs of reverse fosmidomycin analogues” (J Med Chem, 2015).
